Experimental data: publication PMC2745822 (The Journal of pharmacology and experimental therapeutics, 2008)

Assays:
[1] = test system: panel of 68 discrete GPCRs, ion channels, transporters, and enzymes; test: MDS Pharma LeadProfiling Screen radioligand binding panel; details: 10 µM; for VU0152099 with the single exception of GABAA receptors
GABAA receptors = test: MDS Pharma LeadProfiling Screen, flunitrazepam binding; details: 10 µM
panel of 16 GPCRs = test: Millipore GPCR Profiler functional panel; type: cell-based
Summary of the method: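 Outsourced functional screening paradigm covering 16 GPCRs, chosen as family A subtypes among the closest relatives of mAChRs. Test compound was assessed for agonist, antagonist and allosteric potentiator activity by its effect on full concentration-response curves of each receptor's agonist.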

M5 mAChR = target: T1, M5 mAChR (Homo sapiens, UniProt P08912); test: Calcium mobilization selectivity assay, CHO K1 cells expressing M5; type: cell-based; details: 30 µM compound
T1 sequence (P08912 1-532): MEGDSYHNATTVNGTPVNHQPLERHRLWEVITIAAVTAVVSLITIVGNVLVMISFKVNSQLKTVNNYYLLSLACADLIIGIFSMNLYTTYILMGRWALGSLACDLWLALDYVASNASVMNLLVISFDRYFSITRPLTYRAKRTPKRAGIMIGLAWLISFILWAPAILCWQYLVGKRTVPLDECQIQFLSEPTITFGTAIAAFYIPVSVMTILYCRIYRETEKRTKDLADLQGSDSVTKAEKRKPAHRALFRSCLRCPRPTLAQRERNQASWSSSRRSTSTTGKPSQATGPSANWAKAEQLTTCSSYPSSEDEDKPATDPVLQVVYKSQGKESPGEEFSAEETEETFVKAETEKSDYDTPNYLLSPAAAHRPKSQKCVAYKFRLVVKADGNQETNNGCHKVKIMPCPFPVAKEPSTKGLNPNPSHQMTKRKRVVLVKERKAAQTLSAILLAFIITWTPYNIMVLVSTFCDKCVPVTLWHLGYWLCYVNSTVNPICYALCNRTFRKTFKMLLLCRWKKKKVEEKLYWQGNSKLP
Summary of the method: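 CHO K1 cells stably expressing rat M1 or human M3 or M5, coupled through endogenous Gq. Seeded 50,000 cells/well and held overnight in antibiotic-free medium at 37°C/5% CO2. Loaded with 2 µM Fluo-4 AM for 45 min at 37°C in HBSS/20 mM HEPES/2.5 mM probenecid, pH 7.4. […] Three independent experiments.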

M2 mAChR = target: T2, M2 mAChR (Homo sapiens, UniProt P08172); test: Calcium mobilization selectivity assay, CHO K1 cells expressing M2-Gqi5; type: cell-based; details: 30 µM compound
T2 sequence (P08172 1-466): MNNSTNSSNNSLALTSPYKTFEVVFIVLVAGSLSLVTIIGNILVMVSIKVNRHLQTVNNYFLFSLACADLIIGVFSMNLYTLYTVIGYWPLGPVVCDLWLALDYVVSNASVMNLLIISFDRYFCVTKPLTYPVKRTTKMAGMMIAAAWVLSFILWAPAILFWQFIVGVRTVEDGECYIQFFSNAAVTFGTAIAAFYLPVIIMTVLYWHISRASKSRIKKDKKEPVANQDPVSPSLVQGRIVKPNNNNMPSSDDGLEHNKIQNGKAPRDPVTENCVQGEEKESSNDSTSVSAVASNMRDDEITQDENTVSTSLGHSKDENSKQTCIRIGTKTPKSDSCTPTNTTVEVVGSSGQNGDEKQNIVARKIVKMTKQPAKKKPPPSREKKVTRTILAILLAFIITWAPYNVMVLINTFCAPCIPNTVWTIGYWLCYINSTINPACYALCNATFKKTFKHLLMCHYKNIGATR
Summary of the method: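 CHO K1 cells stably co-expressing human M2 and chimeric Gqi5, grown with 500 µg/ml hygromycin B. Seeded 60,000 cells/well and kept overnight in antibiotic-free medium at 37°C/5% CO2. Loaded with 2 µM Fluo-4 AM for 45 min at 37°C in HBSS/HEPES/probenecid buffer, pH 7.4. […] Three independent experiments.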

[2] = target: T3, human M4 muscarinic receptor (Homo sapiens, UniProt P08173)
T3 sequence (P08173 1-479): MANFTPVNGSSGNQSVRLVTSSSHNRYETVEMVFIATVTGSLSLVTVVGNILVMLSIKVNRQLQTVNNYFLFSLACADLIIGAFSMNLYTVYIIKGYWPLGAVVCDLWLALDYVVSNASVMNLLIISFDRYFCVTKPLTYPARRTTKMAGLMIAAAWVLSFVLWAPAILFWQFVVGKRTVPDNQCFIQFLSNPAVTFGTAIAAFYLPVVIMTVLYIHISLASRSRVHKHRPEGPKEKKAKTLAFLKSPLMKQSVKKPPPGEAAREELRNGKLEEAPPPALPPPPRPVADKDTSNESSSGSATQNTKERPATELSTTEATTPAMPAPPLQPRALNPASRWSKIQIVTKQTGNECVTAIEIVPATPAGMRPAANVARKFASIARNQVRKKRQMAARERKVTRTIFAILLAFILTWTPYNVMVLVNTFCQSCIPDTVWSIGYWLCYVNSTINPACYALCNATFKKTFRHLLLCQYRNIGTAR

[3] = test system: amphetamine-induced hyperlocomotion in rats; test: Amphetamine-induced hyperlocomotion; type: in vivo, rat; details: 56.6 mg/kg i.p., 30-min pretreatment; 1 mg/kg s.c. amphetamine; 60 min
log P = type: physicochemical

**Q.** With `Cc1cc(C)c2c(N)c(C(=O)NCc3ccc4c(c3)OCO4)sc2n1` [VU0152099, 3-amino-N-(benzo[d][1,3]dioxol-5-ylmethyl)-4,6-dimethylthieno[2,3-b]pyridine carboxamide] as the molecule, how does the “displacement of binding, all targets tested” value [1] read?
**A.** The value was “less than 50%”.

**Q.** And the “displacement of flunitrazepam binding” value (GABAA receptors)?
**A.** Its value is 51%.

**Q.** And the “agonist activity, compound alone” value (panel of 16 GPCRs; data not shown)?
**A.** The value was “no agonist activity at any receptor studied”.

**Q.** What about the “allosteric potentiator activity at the other GPCR subtypes” value (panel of 16 GPCRs; full agonist CRCs) of the same molecule?
**A.** Its value is “had no allosteric potentiator activity at any of the other GPCR subtypes tested”.

**Q.** And the “shift in the ACh CRC at M5” value (M5 mAChR)?
**A.** Its value is “No shift in the ACh CRC was observed”.

**Q.** What about the “shift in the ACh CRC at M2-Gqi5” value (M2 mAChR) of the same molecule?
**A.** Its value is “No shift in the ACh CRC was observed”.

**Q.** And the “leftward shift in the ACh CRC” value ([2]; 10 µM compound)?
**A.** The value was “≈ 30 fold”.

**Q.** What about the “maximal response to ACh” value ([2]; in presence of compound) of the same molecule?
**A.** Its value is “approximately 130%”.

**Q.** And the “effect on amphetamine-induced hyperlocomotion” value [3]?
**A.** The value was “produced robust decreases in amphetamine-induced hyperlocomotion”.

**Q.** What about the “log P” value (log P) of the same molecule?
**A.** The value was 3.65.
